“And” between values parts separate entries of the source, which are not always exact repeats. Identical values can stand only once.

The test system of assay [1] is Mus musculus. Description: Antitrypanosomal activity was evaluated against Trypanosoma rhodesiense infections in mice, at dose 212 mg/kg, administered subcutaneously; Cures. Format: functional. Particulars: route subcutaneous. The method in brief: (§1)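 IUR/HA Swiss mice (six weeks old, 30-32 g) infected i.p. with Wellcome CT strain T. rhodesiense. A single subcutaneous dose in peanut oil was given about 2 h after inoculation, with five mice per dose level. Positive control was stilbamidine or 2-hydroxystilbamidine isethionate at 40 mg/kg. Deaths before day 4 were scored toxic, and 30-day survivors cured.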

The subject of assay [2] is Mus musculus. The assay is described as follows: (§2) Antitrypanosomal activity was evaluated against Trypanosoma rhodesiense infections in mice, at dose 26 mg/kg, administered orally; Cures. The format is functional. In a few lines:
(§3)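 Oral dosing of IUR/HA Swiss mice (six weeks old, 30-32 g) infected i.p. with Wellcome CT strain T. rhodesiense, with five mice per dose level. Survival was followed for 30 days. Deaths before day 4 were counted as toxic and 30-day survivors as cured. ΔMST is the difference in mean survival time between treated and control mice.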

Assay [3] has as its system Mus musculus. The assay is described as follows: Antitrypanosomal activity was evaluated against Trypanosoma rhodesiense infections in mice, at dose 106 mg/kg, administered orally; Cures. Format: functional. In a few lines:
as §3

Assay [4] relates to Mus musculus. The assay is described as follows: Antitrypanosomal activity was evaluated against Trypanosoma rhodesiense infections in mice, at dose 424 mg/kg, administered orally; Cures. The format is functional. In a few lines:
as §3

The test system of assay [5] is Mus musculus. The assay is described as follows: (§4) Antitrypanosomal activity was evaluated against Trypanosoma rhodesiense infections in mice, at dose 424 mg/kg, administered orally. Particulars: route oral, 424 mg/kg. The format is functional. In a few lines:
as §3

The subject of assay [6] is Trypanosoma brucei rhodesiense. Description: Antitrypanosomal activity was evaluated against Trypanosoma rhodesiense infections in mice, at dose 1.6 mg/kg, administered subcutaneously. The format is functional. Particulars: route subcutaneous. The method in brief: (§5)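 Six-week-old IUR/HA Swiss mice (30-32 g), 5 per dose, infected ip with 0.5 mL of a 1:50 000 dilution of heparinized heart blood from donor mice infected 3 days before (Wellcome CT strain). Single sc dose in peanut oil about 2 h post-inoculation. Deaths before day 4 counted toxic. ΔMST versus untreated controls; survivors at 30 days counted cured.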

The test system of assay [7] is Mus musculus. Description: Antitrypanosomal activity was evaluated against Trypanosoma rhodesiense infections in mice, at dose 106 mg/kg, administered orally. Format: functional. Particulars: route oral.
Assay [8] concerns Trypanosoma brucei rhodesiense. Description: Antitrypanosomal activity was evaluated against Trypanosoma rhodesiense infections in mice, at dose 212 mg/kg, administered subcutaneously. The format is functional. Particulars: route subcutaneous. The method in brief:
as §5

In assay [9] the test system is Mus musculus. The assay is described as follows: Antitrypanosomal activity was evaluated against Trypanosoma rhodesiense infections in mice, at dose 26 mg/kg, administered orally. Particulars: route oral. The format is functional.
Assay [10] has as its system Mus musculus. Described as §2. The format is functional. The source holds these as a separate data set.
Assay [11] relates to Trypanosoma brucei rhodesiense. Description: Antitrypanosomal activity against Trypanosoma rhodesiense infections in mice, 3.3 mg/kg administered subcutaneously. Format: functional. Particulars: route subcutaneous. In a few lines:
as §5

The subject of assay [12] is Mus musculus. The description is as §4. Particulars: route oral. Format: functional.
In assay [13] the test system is Trypanosoma brucei rhodesiense. The assay is described as follows: Antitrypanosomal activity against Trypanosoma rhodesiense infections in mice, 6.6 mg/kg administered subcutaneously. Format: functional. Particulars: route subcutaneous. In a few lines: as §5
Assay [14] relates to Mus musculus. Description: Antitrypanosomal activity was evaluated against Trypanosoma rhodesiense infections in mice, at dose 13 mg/kg, administered subcutaneously. Format: functional. Particulars: route subcutaneous. In a few lines: as §5
The test system of assay [15] is Trypanosoma brucei rhodesiense. Description: Antitrypanosomal activity against Trypanosoma rhodesiense infections in mice, 424 mg/kg administered subcutaneously. Particulars: route subcutaneous. Format: functional. The method in brief: as §1
The test system of assay [16] is Mus musculus. Description: Antitrypanosomal activity was evaluated against Trypanosoma rhodesiense infections in mice, at dose 13 mg/kg, administered subcutaneously;Toxic. The format is functional. Particulars: route subcutaneous. In a few lines:
as §1

For assay [17], the system named is Trypanosoma brucei rhodesiense. Description: Antitrypanosomal activity was evaluated against Trypanosoma rhodesiense infections in mice, at dose 26 mg/kg, administered subcutaneously. The format is functional. Particulars: route subcutaneous. In a few lines: as §1
The subject of assay [18] is Trypanosoma brucei rhodesiense. Description: Antitrypanosomal activity was evaluated against Trypanosoma rhodesiense infections in mice, at dose 106 mg/kg, administered subcutaneously. The format is functional. Particulars: route subcutaneous. The method in brief:
as §1

For assay [19], the system named is Mus musculus. The assay is described as follows: Antitrypanosomal activity was evaluated against Trypanosoma rhodesiense infections in mice, at dose 0.8mg/kg, administered subcutaneously.

As for `CC1(C)N=C(N)N=C(N)N1c1ccc(/N=N/c2ccc(N3C(N)=NC(N)=NC3(C)C)cc2)cc1.Cl.Cl`, the Cures in assay [1] is 4; in assay [2] it was 4 and 5; in assay [3], 4 and 5; in [4] it was 4. Further, in [5], the Toxic was 2 and 1. For the same molecule, the “Delta MST” value in [6] came to 0 days; in [7] it was 5.9 days; in assay [8] it was 0.9 days; in assay [9], 1 days; in assay [10], 1.9 days; in assay [11], 0.2 days. The “Delta MST” value in assay [12] was found to be 0.1 days; in [13], 1 days; in assay [14], 1.6 days.

Take `CC1(C)N=C(N)N=C(N)N1c1cccc(NC(=O)Nc2cccc(N3C(N)=NC(N)=NC3(C)C)c2)c1.Cl.Cl`: the Toxic is on record as 5 in assay [15], 3 in [16], 5 in [17] and 5 in assay [18]. In addition, the “Delta MST” value turned out to be 0 days in assay [6], 0 days in assay [11], 0 days in [13] and 0.2 days in [19].

These data come from ChEMBL document CHEMBL1122854, “Novel bis[1,6-dihydro-6,6-dimethyl-1,3,5-triazine-2,4-diamines] as antitrypanosomal agents” (1985).
